For one assay, the system named is Leishmania donovani. In words: Antileishmanial activity against Leishmania donovani amastigotes in CD1 mouse macrophage. To be noted: for pEC50: read-out: ED50 (the source's name). It is filed as functional, organism-based. In outline:
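Peritoneal macrophages from starch-induced CD1 mice, kept 24 h in RPMI1640 + 10% HIFCS at 37 °C, 5% CO2. Infected with L. donovani MHOM/ET/67/L82 amastigotes from hamster spleen at 5 parasites:1 macrophage. After 24 h, drug exposure for 5 days, overlay replaced day 3. Top concentration 30 µg/mL, quadruplicate. Slides methanol-fixed, Giemsa-stained, counted microscopically. ED50 by curve fitting.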

The test system of a further assay is Trypanosoma cruzi. In words: Antitrypanosomal activity against Trypanosoma cruzi trypomastigotes in CD1 mouse macrophage. Format: functional. To be noted: read-out: ED50 (the source's name). The method in brief:
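Starch-induced CD1 peritoneal macrophages plated at 4 × 10^5/mL, infected after 24 h with T. cruzi Tulahuan LAC-Z trypomastigotes. 24 h later, drug exposure for 3 days. ED50 by curve fitting.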

In assay [1] the test system is Trypanosoma brucei rhodesiense. The experiment in a line: Antitrypanosomal activity against Trypanosoma brucei rhodesiense trypomastigotes. To be noted: read-out: ED50 (the source's name). It is filed as functional. The method in brief:
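Bloodstream-form STIB900 trypomastigotes grown in HMI-18 + 15% HIFCS at 37 °C, 5% CO2. Seeded at 2 × 10^5/mL onto drug dilutions (top 30 µg/mL) for 72 h. Alamar Blue read 5-6 h later by fluorescence (ex/em 530/585 nm). ED50 by curve fitting.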

For a further assay, the system named is KB. The experiment in a line: Cytotoxicity against KB cell line. It is filed as functional. As to conditions: Homo sapiens, read-out: TD50 (the source's name).
A further assay deals with Plasmodium falciparum. In words: Antimalarial activity against Plasmodium falciparum 3D7. Format: functional, organism-based. As to conditions: read-out: ED50 (the source's name). The method in brief:
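Synchronized ring-stage 3D7 culture at 1% parasitemia in RPMI 1640, 5% hematocrit, 37 °C, 5% CO2. Top final drug concentration 30 µg/mL. After 24 h, (3H)-hypoxanthine added (0.2 µCi/well), then 48 h further incubation. Plates freeze/thawed and harvested, and hypoxanthine uptake counted. ED50 by curve fitting.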

pEC50: −log10 of the molar value.

Consider `COC(=O)[C@@H](N)CCCCNC(=O)[C@@H](C)[C@H]1CC[C@H]2C3CC=C4C[C@@H](O)CC[C@]4(C)[C@H]3CC[C@]12C` (stereo not given in full), for which the figures for the pEC50 (with Leishmania donovani; in the assay on Trypanosoma cruzi; in assay [1]) were 4.60, 4.95 and 6.26, respectively. Further, the CC50 in the assay with KB amounted to 42 µM.

On to `C[C@H](C(=O)NCCC[C@H](N)C(=O)O)[C@H]1CC[C@H]2C3CC=C4C[C@@H](O)CC[C@]4(C)[C@H]3CC[C@]12C` (stereo not given in full), for which the figures for the pEC50 (with Leishmania donovani; in the assay on Trypanosoma cruzi; in assay [1]) were below 4.19, below 4.19 and 5.62, respectively. For the same compound, the CC50 in the assay with KB is 651 µM.

Consider `COC(=O)CCNC[C@@H](C)[C@H]1CC[C@H]2C3CC=C4C[C@@H](OC(C)=O)CC[C@]4(C)[C@H]3CC[C@]12C` (stereo not given in full), for which the pEC50 with Leishmania donovani is 4.64; in the assay on Trypanosoma cruzi it was 4.54; in assay [1], 6.52; in the assay on Plasmodium falciparum, below 4.19. In addition, the CC50 in the assay with KB worked out at 17.4 µM.

Regarding `C[C@H](CNCCCC(=O)O)[C@H]1CC[C@H]2C3CC=C4C[C@@H](O)CC[C@]4(C)[C@H]3CC[C@]12C` (stereo not given in full), the pEC50 with Leishmania donovani is below 4.14; with Trypanosoma cruzi, 4.33; in assay [1], 4.84; in the assay with Plasmodium falciparum, 4.25. Also, the CC50 in the assay with KB was determined as 451 µM.

On to `CC(=O)O[C@H]1CC[C@@]2(C)C(=CCC3[C@@H]4CC[C@H]([C@H](C)CNCCCCCCCC(=O)O)[C@@]4(C)CC[C@@H]32)C1` (stereo not given in full), for which the figures for the pEC50 (in the assay with Trypanosoma cruzi; in assay [1]; in the assay on Plasmodium falciparum) were 4.68, 5.04 and below 4.24, respectively. Moreover, the CC50 with KB was 59 µM.

As to `C[C@H](CNCCCCCCCC(=O)O)[C@H]1CC[C@H]2C3CC=C4C[C@@H](O)CC[C@]4(C)[C@H]3CC[C@]12C` (stereo not given in full), the pEC50 was 4.58 in the assay with Leishmania donovani, 4.42 with Trypanosoma cruzi, 4.97 in assay [1] and below 4.20 in the assay on Plasmodium falciparum. For the same compound, in the assay on KB, the CC50 was above 633 µM.

As to `C[C@H](CNCCCCCCC(=O)O)[C@H]1CC[C@H]2C3CC=C4C[C@@H](O)CC[C@]4(C)[C@H]3CC[C@]12C` (stereo not given in full), the pEC50 with Leishmania donovani was below 4.19; in the assay with Trypanosoma cruzi, 4.35; in assay [1], 4.32; in the assay with Plasmodium falciparum, below 4.19. Moreover, the CC50 with KB is 72 µM.

As for `C[C@H](CNCC(=O)O)[C@H]1CC[C@H]2C3CC=C4C[C@@H](O)CC[C@]4(C)[C@H]3CC[C@]12C` (stereo not given in full), the pEC50 (in the assay on Leishmania donovani; with Trypanosoma cruzi; in assay [1]; in the assay on Plasmodium falciparum) was below 4.11 throughout. Moreover, in the assay on KB, the CC50 is above 770 µM.

For the compound `C[C@H](CNCCCCC(=O)O)[C@H]1CC[C@H]2C3CC=C4C[C@@H](O)CC[C@]4(C)[C@H]3CC[C@]12C` (stereo not given in full), the pEC50 in the assay on Leishmania donovani was below 4.15; with Trypanosoma cruzi, 4.18; in assay [1], 4.52; with Plasmodium falciparum, below 4.15. Besides, the CC50 in the assay with KB is above 695 µM.

On to `CC(=O)O[C@H]1CC[C@@]2(C)C(=CCC3[C@@H]4CC[C@H]([C@H](C)CNCC[C@H](NC(=O)OC(C)(C)C)C(=O)O)[C@@]4(C)CC[C@@H]32)C1` (stereo not given in full), for which the pEC50 in the assay with Leishmania donovani is below 4.28; in the assay on Trypanosoma cruzi, 4.88; in assay [1], below 4.28.

For `CC(=O)O[C@H]1CC[C@@]2(C)C(=CCC3[C@@H]4CC[C@H]([C@H](C)CNC[C@H](NC(=O)OC(C)(C)C)C(=O)O)[C@@]4(C)CC[C@@H]32)C1` (stereo not given in full), the figures for the pEC50 (with Leishmania donovani; with Trypanosoma cruzi; in assay [1]) were below 4.27, 5.33 and below 4.27, respectively.

For the compound `CC(=O)O[C@H]1CC[C@@]2(C)C(=CCC3[C@@H]4CC[C@H]([C@H](C)C(=O)NCC[C@H](NC(=O)OC(C)(C)C)C(=O)O)[C@@]4(C)CC[C@@H]32)C1` (stereo not given in full), the pEC50 was below 4.29 in the assay with Leishmania donovani, 4.57 in the assay on Trypanosoma cruzi and 4.76 in assay [1].

Turning to `C[C@H](C(=O)NCCCCC(=O)O)[C@H]1CC[C@H]2C3CC=C4C[C@@H](O)CC[C@]4(C)[C@H]3CC[C@]12C` (stereo not given in full), the pEC50 was below 4.17 in the assay on Leishmania donovani, 4.48 in the assay on Trypanosoma cruzi, 5.11 in assay [1] and below 4.17 in the assay on Plasmodium falciparum. For the same compound, the CC50 with KB was determined as 561 µM.

With `C[C@H](C(=O)NCCC[C@H](NC(=O)OCc1ccccc1)C(=O)O)[C@H]1CC[C@H]2C3CC=C4C[C@@H](O)CC[C@]4(C)[C@H]3CC[C@]12C` (stereo not given in full), the pEC50 in the assay with Leishmania donovani is below 4.30; in the assay with Trypanosoma cruzi, below 4.30; in assay [1], 5.88. In addition, the CC50 with KB amounted to 32 µM.

On to `C[C@H](C(=O)NCCCC[C@H](NC(=O)OCc1ccccc1)C(=O)O)[C@H]1CC[C@H]2C3CC=C4C[C@@H](O)CC[C@]4(C)[C@H]3CC[C@]12C` (stereo not given in full), for which the pEC50 is below 4.31 with Leishmania donovani, below 4.31 in the assay on Trypanosoma cruzi and 5.74 in assay [1]. Besides, the CC50 in the assay with KB came to 276 µM.

`CCN(CC)CCCC(C)Nc1ccnc2cc(Cl)ccc12` (stereo not given) [CHLOROQUINE]: in the assay on Plasmodium falciparum, the pEC50 is 8.52.

In the case of `C[C@H](C(=O)NCCCCCCCC(=O)O)[C@H]1CC[C@H]2C3CC=C4C[C@@H](O)CC[C@]4(C)[C@H]3CC[C@]12C` (stereo not given in full), the pEC50 with Leishmania donovani was 4.59; in the assay on Trypanosoma cruzi, 5.19; in assay [1], 6.37; in the assay with Plasmodium falciparum, below 4.21. In addition, the CC50 in the assay with KB was 377 µM.

On to `COC(=O)CCCCCCCNC[C@@H](C)[C@H]1CC[C@H]2C3CC=C4C[C@@H](OC(C)=O)CC[C@]4(C)[C@H]3CC[C@]12C` (stereo not given in full), for which the pEC50 was 4.83 in the assay with Leishmania donovani, 4.54 in the assay on Trypanosoma cruzi, 7.01 in assay [1] and 5.58 with Plasmodium falciparum. Besides, the CC50 with KB amounted to 10 µM.

As to `COC(=O)CCCCCCNC[C@@H](C)[C@H]1CC[C@H]2C3CC=C4C[C@@H](OC(C)=O)CC[C@]4(C)[C@H]3CC[C@]12C` (stereo not given in full), the pEC50 in the assay with Leishmania donovani is 5.02; in the assay on Trypanosoma cruzi, 4.27; in assay [1], 7.60; in the assay on Plasmodium falciparum it was 5.46. In addition, the CC50 in the assay on KB was 11.2 µM.

Consider pentostam, for which the ED50 in the assay on Leishmania donovani is above 10 µM.

In the case of `C[C@H](C(=O)NC[C@H](NC(=O)OC(C)(C)C)C(=O)O)[C@H]1CC[C@H]2C3CC=C4C[C@@H](O)CC[C@]4(C)[C@H]3CC[C@]12C` (stereo not given in full), the figures for the pEC50 (in the assay on Leishmania donovani; in the assay with Trypanosoma cruzi; in assay [1]) were below 4.25, below 4.25 and 4.46, respectively. Moreover, the CC50 with KB was 109 µM.

Regarding `C[C@]12CC[C@H](O)C[C@@H]1CC[C@@H]1[C@@H]2CC[C@@]2(C)[C@H]1CC[C@@H]2[C@@](C)(O)C1CCCCN1` (stereo not given in full), the values for the pEC50 (in the assay on Leishmania donovani; with Trypanosoma cruzi; in assay [1]) were 5.05, 5.13 and 5.48, respectively. Further, in the assay with KB, the CC50 was determined as 11.9 µM.

With `CC(=O)O[C@H]1CC[C@@]2(C)C(=CCC3[C@@H]4CC[C@H]([C@H](C)CNCCC[C@H](NC(=O)OCc5ccccc5)C(=O)O)[C@@]4(C)CC[C@@H]32)C1` (stereo not given in full), the pEC50 with Leishmania donovani was below 4.32; with Trypanosoma cruzi, 4.73; in assay [1], 4.76.

For the compound `COC(=O)CNC[C@@H](C)[C@H]1CC[C@H]2C3CC=C4C[C@@H](OC(C)=O)CC[C@]4(C)[C@H]3CC[C@]12C` (stereo not given in full), the pEC50 is 5.25 in the assay on Trypanosoma cruzi, 5.11 in assay [1] and below 4.17 with Plasmodium falciparum. The CC50 with KB was 94.5 µM.

Take `CC(=O)O[C@H]1CC[C@@]2(C)C(=CCC3[C@@H]4CC[C@H]([C@H](C)C(=O)NC[C@H](NC(=O)OC(C)(C)C)C(=O)O)[C@@]4(C)CC[C@@H]32)C1` (stereo not given in full): the pEC50 in the assay on Leishmania donovani was below 4.28; with Trypanosoma cruzi, 5.06; in assay [1] it was 5.57.

Take `C[C@H](C(=O)NCC[C@H](NC(=O)OC(C)(C)C)C(=O)O)[C@H]1CC[C@H]2C3CC=C4C[C@@H](O)CC[C@]4(C)[C@H]3CC[C@]12C` (stereo not given in full): the figures for the pEC50 (with Leishmania donovani; with Trypanosoma cruzi; in assay [1]) were below 4.26, 4.95 and below 4.26, respectively. Moreover, the CC50 with KB was 1270 µM.

With `N=C(N)c1ccc(OCCCCCOc2ccc(C(=N)N)cc2)cc1` [PENTAMIDINE], the pEC50 in assay [1] is 9.00.

Regarding `C[C@H](C(=O)NCCC(=O)O)[C@H]1CC[C@H]2C3CC=C4C[C@@H](O)CC[C@]4(C)[C@H]3CC[C@]12C` (stereo not given in full), the pEC50 (with Trypanosoma cruzi; in assay [1]; in the assay with Plasmodium falciparum) was below 4.14 each time. Besides, the CC50 in the assay on KB amounted to 615 µM.

Take `C[C@H](CNCCC[C@H](NC(=O)OCc1ccccc1)C(=O)O)[C@H]1CC[C@H]2C3CC=C4C[C@@H](O)CC[C@]4(C)[C@H]3CC[C@]12C` (stereo not given in full): the pEC50 is below 4.28 in the assay with Trypanosoma cruzi, below 4.28 in assay [1] and 4.29 in the assay with Plasmodium falciparum. The CC50 in the assay with KB stood at 417 µM.

As for `C[C@H](CNC[C@H](NC(=O)OC(C)(C)C)C(=O)O)[C@H]1CC[C@H]2C3CC=C4C[C@@H](O)CC[C@]4(C)[C@H]3CC[C@]12C` (stereo not given in full), the pEC50 in the assay with Trypanosoma cruzi was below 4.24; in assay [1], below 4.24; with Plasmodium falciparum, 5.24. Further, the CC50 with KB turned out to be 86.1 µM.

For the compound `C[C@H](C(=O)NCC(=O)O)[C@H]1CC[C@H]2C3CC=C4C[C@@H](O)CC[C@]4(C)[C@H]3CC[C@]12C` (stereo not given in full), the pEC50 (in the assay with Trypanosoma cruzi; in assay [1]; in the assay with Plasmodium falciparum) was below 4.13 in each case. The CC50 in the assay on KB is above 743 µM.
